According to ChEMBL document CHEMBL2086296, “Synthesis of novel quinoline-2-one based chalcones of potential anti-tumor activity” (Eur J Med Chem, 2012):

Columns and labels:
MCF7 [1] = assay: (§1) Cytotoxicity against human MCF7 cells after 24 hrs by SRB assay; format: functional; conditions: MCF7, 24 h
Method in brief: (§2)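 NCI 60-line screen. Cells in RPMI 1640 with 5% FBS and 2 mM L-glutamine, seeded at 5,000–40,000 cells/well by doubling time, then incubated 24 h at 37 °C, 5% CO2 before dosing. Time-zero plates fixed with TCA at drug addition. DMSO stocks diluted in medium with gentamicin to five concentrations, […]. Protein read by SRB staining. GI50, TGI and LC50 derived relative to control and time-zero.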

NCI-H460 = assay: Cytotoxicity against human NCI-H460 cells after 24 hrs by SRB assay; format: cell-based; conditions: nci-h460, 24 h
Method in brief: (§3)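 NCI 60-cell screen. Cells grown in RPMI 1640 with 5% FBS and 2 mM L-glutamine, seeded at 5,000–40,000 cells/well, preincubated 24 h at 37 °C in 5% CO2. Drug stock in DMSO, diluted in medium with gentamicin; five final concentrations, 100, 10, 1.0, 0.1 and […]. Time-zero plates were TCA-fixed. Protein read by SRB staining; GI50, TGI and LC50 taken relative to time-zero.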

KM12 = assay: Cytotoxicity against human KM12 cells after 24 hrs by SRB assay; format: cell-based; conditions: km12, 24 h; method in brief: as §3
MOLT-4 = assay: Cytotoxicity against human MOLT4 cells after 24 hrs by SRB assay; format: cell-based; conditions: molt-4, 24 h; method in brief: as §3
OVCAR-4 [2] = assay: (§4) Cytotoxicity against human OVCAR4 cells after 24 hrs by SRB assay; format: functional; conditions: OVCAR-4, 24 h; method in brief: as §2
U-251 [3] = assay: (§5) Cytotoxicity against human U251 cells after 24 hrs by SRB assay; format: functional; conditions: U-251, 24 h
Method in brief: (§6)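 NCI 60-cell screen. Cells are grown in RPMI 1640 with 5% FBS and 2 mM L-glutamine and seeded at 5,000–40,000 cells/well according to doubling time. They are preincubated 24 h at 37 °C in 5% CO2, and Tz plates are TCA-fixed at drug addition. Drug stock is in DMSO, diluted in medium with gentamicin, and tested at five concentrations (100, 10, 1.0, 0.1, […]). Protein is read by SRB staining. GI50, TGI and LC50 are derived relative to time-zero and control wells.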

U-251 [4] = assay: as §5; format: cell-based; conditions: u-251, 24 h
Method in brief: (§7)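 NCI 60-cell-line screen: cells grown in RPMI 1640 with 5% FBS and 2 mM L-glutamine, seeded at 5,000–40,000 cells/well by doubling time, and preincubated 24 h at 37 °C in 5% CO2. Time-zero plates were TCA-fixed. DMSO stocks were diluted in medium with gentamicin to five concentrations (100, 10, 1.0, 0.1, […]). Protein was read by SRB, and GI50, TGI and LC50 were derived against time-zero.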

MCF7 [5] = assay: as §1; format: cell-based; conditions: mcf7, 24 h; method in brief: as §3
COLO 205 = assay: Cytotoxicity against human COLO205 cells after 24 hrs by SRB assay; format: cell-based; conditions: colo 205, 24 h; method in brief: as §3
NCI/ADR-RES = assay: Cytotoxicity against human NCI/ADR-RES cells after 24 hrs by SRB assay; format: cell-based; method in brief: as §3
SF-268 [6] = assay: (§8) Cytotoxicity against human SF268 cells after 24 hrs by SRB assay; format: functional; conditions: SF-268, 24 h; method in brief: as §2
786-0 [7] = assay: (§9) Cytotoxicity against human 786-0 cells after 24 hrs by SRB assay; format: cell-based; conditions: 786-0, 24 h; method in brief: as §3
RXF 393 = assay: Cytotoxicity against human RXF393 cells after 24 hrs by SRB assay; format: cell-based; conditions: rxf 393, 24 h; method in brief: as §3
OVCAR-5 = assay: Cytotoxicity against human OVCAR5 cells after 24 hrs by SRB assay; format: functional; conditions: OVCAR-5, 24 h; method in brief: as §2
SF-295 = assay: Cytotoxicity against human SF295 cells after 24 hrs by SRB assay; format: cell-based; conditions: sf-295, 24 h; method in brief: as §3
SF-268 [8] = assay: as §8; format: cell-based; conditions: sf-268, 24 h; method in brief: as §3
OVCAR-4 [9] = assay: as §4; format: cell-based; conditions: ovcar-4, 24 h; method in brief: as §3
TK-10 = assay: Cytotoxicity against human TK10 cells after 24 hrs by SRB assay; format: functional; conditions: TK-10, 24 h; method in brief: as §6
HT-29 = assay: Cytotoxicity against human HT-29 cells after 24 hrs by SRB assay; format: cell-based; conditions: ht-29, 24 h; method in brief: as §3
SK-MEL-2 = assay: Cytotoxicity against human SK-MEL-2 cells after 24 hrs by SRB assay; format: functional; conditions: SK-MEL-2, 24 h; method in brief: as §2
M14 = assay: Cytotoxicity against human M14 cells after 24 hrs by SRB assay; format: functional; conditions: M14, 24 h; method in brief: as §2
LOX IMVI = assay: Cytotoxicity against human LOXIMVI cells after 24 hrs by SRB assay; format: functional; method in brief: as §2
SW-620 = assay: Cytotoxicity against human SW620 cells after 24 hrs by SRB assay; format: functional; conditions: SW-620, 24 h; method in brief: as §6
BT-549 = assay: Cytotoxicity against human BT549 cells after 24 hrs by SRB assay; format: cell-based; conditions: bt-549, 24 h; method in brief: as §3
SF-539 = assay: Cytotoxicity against human SF539 cells after 24 hrs by SRB assay; format: functional; conditions: SF-539, 24 h; method in brief: as §2
T47D = assay: Cytotoxicity against human T47D cells after 24 hrs by SRB assay; format: functional; method in brief: as §6
A549 = assay: Cytotoxicity against human A549 cells after 24 hrs by SRB assay; format: functional; conditions: A549, 24 h; method in brief: as §2
786-0 [10] = assay: as §9; format: functional; conditions: 786-0, 24 h; method in brief: as §2
HCC 2998 = assay: Cytotoxicity against human HCC2998 cells after 24 hrs by SRB assay; format: cell-based; conditions: hcc 2998, 24 h; method in brief: as §3
UACC-257 = assay: Cytotoxicity against human UACC257 cells after 24 hrs by SRB assay; format: cell-based; conditions: uacc-257, 24 h; method in brief: as §7
OVCAR-3 = assay: Cytotoxicity against human OVCAR3 cells after 24 hrs by SRB assay; format: functional; conditions: OVCAR-3, 24 h; method in brief: as §2
NCI-H522 = assay: Cytotoxicity against human NCI-H522 cells after 24 hrs by SRB assay; format: functional; conditions: NCI-H522, 24 h; method in brief: as §2
SN12C = assay: Cytotoxicity against human SN12C cells after 24 hrs by SRB assay; format: cell-based; method in brief: as §7
NCI-H23 = assay: Cytotoxicity against human NCI-H23 cells after 24 hrs by SRB assay; format: cell-based; conditions: nci-h23, 24 h; method in brief: as §3
MDA-MB-468 = assay: Cytotoxicity against human MDA-MB-468 cells after 24 hrs by SRB assay; format: functional; conditions: MDA-MB-468, 24 h; method in brief: as §2
HCT-116 = assay: Cytotoxicity against human HCT116 cells after 24 hrs by SRB assay; format: functional; conditions: HCT-116, 24 h; method in brief: as §2
HL-60 = assay: Cytotoxicity against human HL60 cells after 24 hrs by SRB assay; format: functional; conditions: HL-60, 24 h; method in brief: as §2

## O=C(/C=C/c1cc2ccccc2[nH]c1=O)c1ccc(Cl)cc1
MCF7 [1]
  GI50: 2.41 µM
  TGI: > 100 µM
NCI-H460
  LC50: > 100 µM
KM12
  LC50: 98.9 µM
MOLT-4
  LC50: > 100 µM
OVCAR-4 [2]
  GI50: 1.67 µM
  TGI: > 100 µM
U-251 [3]
  GI50: 2.52 µM
  TGI: 11.4 µM
U-251 [4]
  LC50: 39.7 µM
MCF7 [5]
  LC50: > 100 µM
COLO 205
  LC50: > 100 µM
NCI/ADR-RES
  LC50: > 100 µM
SF-268 [6]
  GI50: 7.15 µM
  TGI: 63.1 µM
786-0 [7]
  LC50: > 100 µM
RXF 393
  LC50: > 100 µM
OVCAR-5
  GI50: 12.7 µM
  TGI: 97 µM
SF-295
  LC50: > 100 µM
SF-268 [8]
  LC50: > 100 µM
OVCAR-4 [9]
  LC50: > 100 µM
TK-10
  GI50: 5.05 µM
  TGI: 20.8 µM
HT-29
  LC50: > 100 µM
SK-MEL-2
  GI50: 8.55 µM
  TGI: 25.7 µM
M14
  GI50: 7.54 µM
  TGI: 39.7 µM
LOX IMVI
  GI50: 3.26 µM
  TGI: 22.1 µM
SW-620
  GI50: 3.38 µM
  TGI: 12.1 µM
BT-549
  LC50: 97.6 µM
SF-539
  GI50: 2.07 µM
  TGI: 8.02 µM
T47D
  GI50: 7.31 µM
  TGI: > 100 µM
A549
  GI50: 7.24 µM
  TGI: > 100 µM
786-0 [10]
  GI50: 13.8 µM
  TGI: > 100 µM
HCC 2998
  LC50: 59.6 µM
UACC-257
  LC50: > 100 µM
OVCAR-3
  GI50: 5.9 µM
  TGI: 30.9 µM
NCI-H522
  GI50: 2.23 µM
  TGI: 6.58 µM
SN12C
  LC50: > 100 µM
NCI-H23
  LC50: > 100 µM
MDA-MB-468
  GI50: 2.96 µM
  TGI: 9.88 µM
HCT-116
  GI50: 3.26 µM
  TGI: 14.8 µM
HL-60
  GI50: 2.47 µM
  TGI: > 100 µM

## O=C(/C=C/c1cc2ccccc2[nH]c1=O)c1ccc(O)cc1
MCF7 [1]
  GI50: 3.49 µM
  TGI: 16.8 µM
NCI-H460
  LC50: > 100 µM
KM12
  LC50: 15.4 µM
MOLT-4
  LC50: > 100 µM
U-251 [3]
  GI50: 2.6 µM
  TGI: 10.9 µM
U-251 [4]
  LC50: 45.3 µM
MCF7 [5]
  LC50: 82.9 µM
COLO 205
  LC50: 76.8 µM
NCI/ADR-RES
  LC50: > 100 µM
SF-268 [6]
  GI50: 3.76 µM
  TGI: 23.3 µM
RXF 393
  LC50: 6.33 µM
OVCAR-5
  GI50: 3.2 µM
  TGI: 12.8 µM
SF-295
  LC50: > 100 µM
SF-268 [8]
  LC50: > 100 µM
TK-10
  GI50: 3.81 µM
  TGI: 11.8 µM
HT-29
  LC50: 41.4 µM
SK-MEL-2
  GI50: 4.13 µM
  TGI: 13.6 µM
M14
  GI50: 2.6 µM
  TGI: 6.57 µM
LOX IMVI
  GI50: 2.47 µM
  TGI: 12.7 µM
SW-620
  GI50: 1.89 µM
  TGI: 4.45 µM
BT-549
  LC50: > 100 µM
SF-539
  GI50: 2.55 µM
  TGI: 8.64 µM
T47D
  GI50: 4.19 µM
  TGI: 20.4 µM
A549
  GI50: 2.73 µM
  TGI: 11.8 µM
HCC 2998
  LC50: 59.6 µM
UACC-257
  LC50: 47.9 µM
OVCAR-3
  GI50: 3.22 µM
  TGI: 11.8 µM
NCI-H522
  GI50: 1.7 µM
  TGI: 3.29 µM
SN12C
  LC50: > 100 µM
NCI-H23
  LC50: > 100 µM
MDA-MB-468
  GI50: 2.12 µM
  TGI: 5.3 µM
HCT-116
  GI50: 1.94 µM
  TGI: 4.38 µM
HL-60
  GI50: 2.66 µM
  TGI: 6.86 µM
